What was measured:
U-937 [1] = experiment: Cytotoxicity against human U937 cells assessed as viable cells at 10 uM after 24 hrs by CCK8 assay relative to control; format: functional; conditions: U-937, 24 h, read-out: Activity
In short: (§1)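 Viability of U937, K562 and H1975 cells cultured in RPMI or DMEM with 10% FBS and 1% penicillin/streptomycin at 37 °C in 5% CO2. Cells treated at two fixed concentrations (5 or 10) for 24 or 48 h. Viable cells measured by CCK8 and expressed relative to control. Mean SD of three experiments.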

A549 = experiment: Cytotoxicity against human A549 cells assessed as reduction in cell viability after 72 hrs by CCK8 assay; format: functional, cell-based; conditions: Homo sapiens, A549, 72 h; read-out: IC50
In short: (§2)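 Cells kept in RPMI or DMEM with 10% FBS and 1% penicillin/streptomycin at 37 °C in 5% CO2. Seeded at 400-800 cells/well in 384-well plates and exposed to varying compound concentrations, with solution-only control, for 72 h. CCK8 reagent added, then absorbance read at 450 nm. Plinabulin and TSA were positive controls. Mean SD of three experiments.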

NCI-H1975 [2] = experiment: Cytotoxicity against human NCI-H1975 cells assessed as viable cells at 5 uM after 24 hrs by CCK8 assay relative to control; format: functional; conditions: NCI-H1975, 24 h, read-out: Activity; in short: as §1
K562 [3] = experiment: Cytotoxicity against human K562 cells assessed as viable cells at 10 uM after 48 hrs by CCK8 assay relative to control; format: functional; conditions: K562, 48 h, read-out: Activity; in short: as §1
K562 [4] = experiment: Cytotoxicity against human K562 cells assessed as reduction in cell viability after 72 hrs by CCK8 assay; format: functional, cell-based; conditions: Homo sapiens, K562, 72 h; read-out: IC50; in short: as §2
MOLT-4 = experiment: Cytotoxicity against human MOLT4 cells assessed as reduction in cell viability after 72 hrs by CCK8 assay; format: functional, cell-based; conditions: Homo sapiens, MOLT-4, 72 h; read-out: IC50; in short: as §2
[5] = Cytotoxicity against human HuH7 cells assessed as reduction in cell viability after 72 hrs by CCK8 assay; format: functional, cell-based, Huh-7; conditions: Homo sapiens, Huh-7, 72 h; read-out: IC50; in short: as §2
MCF7 = experiment: Cytotoxicity against human MCF7 cells assessed as reduction in cell viability after 72 hrs by CCK8 assay; format: functional, cell-based; conditions: Homo sapiens, MCF7, 72 h; read-out: IC50; in short: as §2
U-937 [6] = experiment: Cytotoxicity against human U937 cells assessed as viable cells at 10 uM after 48 hrs by CCK8 assay relative to control; format: functional; conditions: U-937, 48 h, read-out: Activity; in short: as §1
HL-60 = experiment: Cytotoxicity against human HL60 cells assessed as reduction in cell viability after 72 hrs by CCK8 assay; format: functional, cell-based; conditions: Homo sapiens, HL-60, 72 h; read-out: IC50; in short: as §2
K562 [7] = experiment: Cytotoxicity against human K562 cells assessed as viable cells at 10 uM after 24 hrs by CCK8 assay relative to control; format: functional; conditions: K562, 24 h, read-out: Activity; in short: as §1
U-937 [8] = experiment: Cytotoxicity against human U937 cells assessed as reduction in cell viability after 72 hrs by CCK8 assay; format: functional, cell-based; conditions: Homo sapiens, U-937, 72 h; read-out: IC50; in short: as §2
NCI-H1975 [9] = experiment: Cytotoxicity against human NCI-H1975 cells assessed as viable cells at 5 uM after 48 hrs by CCK8 assay relative to control; format: functional; conditions: NCI-H1975, 48 h, read-out: Activity; in short: as §1
NCI-H1975 [10] = experiment: Cytotoxicity against human NCI-H1975 cells assessed as reduction in cell viability after 72 hrs by CCK8 assay; format: functional, cell-based; conditions: Homo sapiens, NCI-H1975, 72 h; read-out: IC50; in short: as §2
K562 [11] = experiment: Cytotoxicity against human K562 cells assessed as viable cells at 5 uM after 48 hrs by CCK8 assay relative to control; format: functional; conditions: K562, 48 h, read-out: Activity; in short: as §1
U-937 [12] = experiment: Cytotoxicity against human U937 cells assessed as viable cells at 5 uM after 24 hrs by CCK8 assay relative to control; format: functional; conditions: U-937, 24 h, read-out: Activity; in short: as §1
HeLa = experiment: Cytotoxicity against human HeLa cells assessed as reduction in cell viability after 72 hrs by CCK8 assay; format: functional, cell-based; conditions: Homo sapiens, HeLa, 72 h; read-out: IC50; in short: as §2
NCI-H1975 [13] = experiment: Cytotoxicity against human NCI-H1975 cells assessed as viable cells at 10 uM after 48 hrs by CCK8 assay relative to control; format: functional; conditions: NCI-H1975, 48 h, read-out: Activity; in short: as §1
K562 [14] = experiment: Cytotoxicity against human K562 cells assessed as viable cells at 5 uM after 24 hrs by CCK8 assay relative to control; format: functional; conditions: K562, 24 h, read-out: Activity; in short: as §1
[15] = Cytotoxicity against human BGC823 cells assessed as reduction in cell viability after 72 hrs by CCK8 assay; format: functional, cell-based, BGC-823; conditions: Homo sapiens, BGC-823, 72 h; read-out: IC50; in short: as §2
U-937 [16] = experiment: Cytotoxicity against human U937 cells assessed as viable cells at 5 uM after 48 hrs by CCK8 assay relative to control; format: functional; conditions: U-937, 48 h, read-out: Activity; in short: as §1
NCI-H1975 [17] = experiment: Cytotoxicity against human NCI-H1975 cells assessed as viable cells at 10 uM after 24 hrs by CCK8 assay relative to control; format: functional; conditions: NCI-H1975, 24 h, read-out: Activity; in short: as §1

## C=CCn1c(=O)/c(=C\c2cccc(Cl)c2Cl)[nH]c(=O)/c1=C\c1ccccc1OC
U-937 [1]
  viability at 10 µM: 8.7%
A549
  IC50: 2300 nM
NCI-H1975 [2]
  viability at 5 µM: 107%
K562 [3]
  viability at 10 µM: 14.9%
K562 [4]
  IC50: 900 nM
MOLT-4
  IC50: 1200 nM
[5]
  IC50: 1200 nM
MCF7
  IC50: 2100 nM
U-937 [6]
  viability at 10 µM: 1.3%
HL-60
  IC50: 2000 nM
K562 [7]
  viability at 10 µM: 103%
U-937 [8]
  IC50: 500 nM
NCI-H1975 [9]
  viability at 5 µM: 42.7%
NCI-H1975 [10]
  IC50: 4500 nM
K562 [11]
  viability at 5 µM: 24.2%
U-937 [12]
  viability at 5 µM: 7%
HeLa
  IC50: 1600 nM
NCI-H1975 [13]
  viability at 10 µM: 42.6%
K562 [14]
  viability at 5 µM: 104%
[15]
  IC50: 2200 nM
U-937 [16]
  viability at 5 µM: 0.9%
NCI-H1975 [17]
  viability at 10 µM: 98.9%

Source: ChEMBL document CHEMBL3286120, “Design and synthesis of novel soluble 2,5-diketopiperazine derivatives as potential anticancer agents” (Eur J Med Chem, 2014)
